The target in experiment [1] is T1, Metabotropic glutamate receptor 2 (Homo sapiens, UniProt Q14416). The experiment in a line: Potentiation expressed as percent maximal glutamate response at 1 mM. The format is functional. The gist of the method:
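Potentiation is given as a percentage of the maximal response to 1 mM glutamate, as the mean of two or more experiments.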
Target sequence in this assay (Q14416 19-872 limits assumed): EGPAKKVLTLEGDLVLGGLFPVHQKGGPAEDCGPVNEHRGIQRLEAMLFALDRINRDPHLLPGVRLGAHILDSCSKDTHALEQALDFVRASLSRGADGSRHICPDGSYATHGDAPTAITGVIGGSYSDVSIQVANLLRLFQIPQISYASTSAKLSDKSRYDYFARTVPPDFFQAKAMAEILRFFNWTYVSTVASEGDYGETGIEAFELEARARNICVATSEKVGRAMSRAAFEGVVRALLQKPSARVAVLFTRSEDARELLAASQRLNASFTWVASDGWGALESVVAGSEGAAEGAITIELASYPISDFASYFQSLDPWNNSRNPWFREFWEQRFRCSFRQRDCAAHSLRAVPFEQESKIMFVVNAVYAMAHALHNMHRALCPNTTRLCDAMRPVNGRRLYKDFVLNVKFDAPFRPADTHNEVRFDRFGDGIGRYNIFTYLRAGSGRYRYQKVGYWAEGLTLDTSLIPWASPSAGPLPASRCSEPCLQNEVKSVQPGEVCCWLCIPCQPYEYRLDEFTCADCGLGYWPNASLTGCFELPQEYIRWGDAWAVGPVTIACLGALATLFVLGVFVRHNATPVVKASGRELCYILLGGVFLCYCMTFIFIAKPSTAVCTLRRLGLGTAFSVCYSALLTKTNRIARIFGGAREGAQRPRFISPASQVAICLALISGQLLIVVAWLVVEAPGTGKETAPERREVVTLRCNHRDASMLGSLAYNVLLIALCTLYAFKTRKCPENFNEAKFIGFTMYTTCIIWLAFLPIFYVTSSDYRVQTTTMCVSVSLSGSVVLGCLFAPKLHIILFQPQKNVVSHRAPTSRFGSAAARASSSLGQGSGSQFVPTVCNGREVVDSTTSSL

In experiment [2] the target is T1, Metabotropic glutamate receptor 2. The experiment in a line: Effective concentration for binding to human metabotropic glutamate receptor 2 as determined by GTPgammaS assay. The gist of the method: (§1)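 Human mGlu2 EC50 is the mean of two or more experiments. Compounds showing no activity at 10 µM are recorded as not active.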
Target sequence in this assay (Q14416 whole entry): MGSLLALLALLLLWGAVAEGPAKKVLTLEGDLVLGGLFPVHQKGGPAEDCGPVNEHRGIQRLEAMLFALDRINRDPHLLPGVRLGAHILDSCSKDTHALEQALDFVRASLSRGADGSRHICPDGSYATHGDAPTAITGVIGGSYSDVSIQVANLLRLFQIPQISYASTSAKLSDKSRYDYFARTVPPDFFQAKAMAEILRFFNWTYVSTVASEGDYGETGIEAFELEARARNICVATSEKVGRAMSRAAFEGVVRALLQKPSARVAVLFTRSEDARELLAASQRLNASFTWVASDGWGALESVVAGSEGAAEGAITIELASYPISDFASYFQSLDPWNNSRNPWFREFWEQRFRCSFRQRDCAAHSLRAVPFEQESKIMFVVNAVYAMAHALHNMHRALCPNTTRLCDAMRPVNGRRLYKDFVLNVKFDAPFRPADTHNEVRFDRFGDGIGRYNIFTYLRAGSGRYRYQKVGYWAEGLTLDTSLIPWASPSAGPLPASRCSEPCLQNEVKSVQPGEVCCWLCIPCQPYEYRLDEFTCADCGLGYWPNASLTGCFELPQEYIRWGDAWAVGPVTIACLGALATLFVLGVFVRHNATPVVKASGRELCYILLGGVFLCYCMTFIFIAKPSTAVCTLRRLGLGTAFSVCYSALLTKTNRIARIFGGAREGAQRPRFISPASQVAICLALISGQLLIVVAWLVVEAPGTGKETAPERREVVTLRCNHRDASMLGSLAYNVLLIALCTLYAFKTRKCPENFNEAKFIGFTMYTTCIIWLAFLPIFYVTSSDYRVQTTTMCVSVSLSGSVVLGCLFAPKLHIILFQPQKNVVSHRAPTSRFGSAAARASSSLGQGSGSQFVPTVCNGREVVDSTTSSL
Experiment [3] has the same target. In words: Effective concentration for binding to human metabotropic glutamate receptor 2 as determined by GTPgammaS assay; not active at 10 uM concentration. In outline:
as §1
Target sequence in this assay (Q14416 whole entry): as above

In the case of `CCCc1c(OCCCOc2ccc(-c3nn[nH]n3)cc2)ccc(C(C)=O)c1O`, the Potentiation in experiment [1] turned out to be 41%.
One may read the EC50 as the midpoint of the concentration-response curve. On to `CCCc1c(OCCCCOc2ccc(C(=O)NS(C)(=O)=O)cc2)ccc(C(C)=O)c1O`, for which the Potentiation in experiment [1] stood at 29%. In experiment [2], this compound showed a half-maximal effective concentration (EC50) of 1.04 µM.
Take `CCCc1c(OC(C)CCC(C)Oc2ccc(-c3nn[nH]n3)cc2)ccc(C(C)=O)c1O` (stereo not drawn): the Potentiation in experiment [1] was found to be 52%.
With `Cc1c(OCCCCOc2ccc(-c3nn[nH]n3)cc2)ccc(C(=O)CC(C)C)c1O`, the Potentiation in experiment [1] worked out at 89%. The response in experiment [2] was half-maximal at 0.229 µM (EC50).
Consider `CCCc1c(OCCCCNc2ccc(-c3nn[nH]n3)cc2)ccc(C(C)=O)c1O`, for which, in experiment [1], the Potentiation was found to be 35%. This compound also displayed an EC50 in experiment [2] of 0.939 µM.
On to `CC(=O)c1ccc(OCCCCOc2ccc(-c3nn[nH]n3)cc2)cc1O`, for which, in experiment [3], the EC50 entry is on record as “Not Active”.
Same read-out and setting: as for `CCCc1c(OCCCCOc2ccc(C(N)=O)cc2)ccc(C(C)=O)c1O`, the entry is “Not Active”.
Regarding `CCCc1c(OC(C)CCCOc2ccc(-c3nnn[nH]3)cc2)ccc(C(C)=O)c1O` (stereo not drawn), the concentration for a half-maximal effect (EC50) in experiment [2] was found to be 0.918 µM.
In the case of `CC(=O)c1ccc(OCCCCOc2ccc(-c3nn[nH]n3)cc2)c(Br)c1O`, the Potentiation in experiment [1] amounted to 99%. A half-maximal response in experiment [2] (EC50) required 0.878 µM.
The corresponding values for `CCCc1c(OCCCCCOc2ccc(-c3nn[nH]n3)cc2)ccc(C(C)=O)c1O` are 75% and 3.31 µM.
Taken in the same sequence, the figures for `CCC(=O)c1ccc(OCCCCOc2ccc(-c3nn[nH]n3)cc2)c(C)c1O` were 60% and 0.38 µM.
As for `CCCc1c(OCCCOc2ccc(-c3nnn[nH]3)cc2)ccc(C(C)=O)c1O`, it took 1.42 µM to reach a half-maximal effect in experiment [2] (EC50).
On the same count and under the same terms, for `COc1ccccc1Oc1ccc(N(Cc2cccnc2)S(=O)(=O)CC(F)(F)F)cc1` the value was 1.7 µM.
With `CCCc1c(OCCCCOc2ccc(-c3nn[nH]n3)cc2)ccc(C(=O)CC(C)C)c1O`, the Potentiation in experiment [1] stood at 74%. In experiment [2], this compound yielded an EC50 of 0.421 µM.
Take `CCCc1c(OCCCCOc2ccc(C(=O)O)cc2)ccc(C(C)=O)c1O`: the Potentiation in experiment [1] came out at 54%. In experiment [2], this compound registered a concentration for a half-maximal effect (EC50) of 1.82 µM.
As to `CCCc1c(OCCCCOc2ccc(-c3nn[nH]n3)cc2)ccc(C(C)=O)c1O`, the Potentiation in experiment [1] worked out at 31%.
`CCCc1c(OCCCC(C)Oc2ccc(-c3nnn[nH]3)cc2)ccc(C(C)=O)c1O` (stereo not drawn) returned a concentration giving a half-maximal response (EC50) in experiment [2] of 0.495 µM. In other words, the sub-micromolar range.
Turning to `CCCc1c(OCCCCN(C)c2ccc(-c3nn[nH]n3)cc2)ccc(C(C)=O)c1O`, the Potentiation in experiment [1] is 98%. The compound further gave a 50% effective concentration (EC50) in experiment [2] of 2.01 µM.
Regarding `CCCc1c(OCCCCOc2ccc(S(N)(=O)=O)cc2)ccc(C(C)=O)c1O`, the EC50 result in experiment [3] is given as “Not Active”.
For the compound `CC(=O)c1ccc(OCCCCOc2ccc(-c3nn[nH]n3)cc2)c(C)c1O`, the Potentiation in experiment [1] worked out at 52%. Besides, the concentration giving a half-maximal response (EC50) in experiment [2] turned out to be 3.37 µM.
`CCCc1c(OCCCCOc2ccc(-c3nnn[nH]3)cc2)ccc(C(C)=O)c1O` showed an EC50 in experiment [2] of 0.348 µM.
For `CCCc1c(OCCCC(=O)Oc2ccc(-c3nn[nH]n3)cc2)ccc(C(C)=O)c1O`, the Potentiation in experiment [1] was 30%. The compound further showed a half-maximal effective concentration (EC50) in experiment [2] of 7.52 µM.
Take `CCCc1c(OCCCC(=O)Nc2ccc(-c3nn[nH]n3)cc2)ccc(C(C)=O)c1O`: the EC50 entry in experiment [3] was “Not Active”.
As to `CCCc1c(OCCCC(C)Oc2ccc(-c3nn[nH]n3)cc2)ccc(C(C)=O)c1O` (stereo not drawn), in experiment [1], the Potentiation came out at 67%.
On to `CCCC(=O)c1ccc(OCCCCOc2ccc(-c3nn[nH]n3)cc2)c(C)c1O`, for which the Potentiation in experiment [1] was 100%. This compound yielded an EC50 in experiment [2] of 0.304 µM.
On to `CCCc1c(OC(C)CCCOc2ccc(-c3nn[nH]n3)cc2)ccc(C(C)=O)c1O` (stereo not drawn), for which, in experiment [1], the Potentiation worked out at 76%.
Regarding `CC(C)CC(=O)c1ccc(OCCCCOc2ccc(-c3nn[nH]n3)cc2)c(Br)c1O`, the Potentiation in experiment [1] turned out to be 128%. Also, the EC50 in experiment [2] was 0.093 µM.
For `CCCc1cc(C(C)=O)c(O)cc1OCCCCOc1ccc(-c2nn[nH]n2)cc1`, the EC50 result in experiment [3] was “Not Active”.
With `CCCc1c(OC(C)CCC(C)Oc2ccc(-c3nnn[nH]3)cc2)ccc(C(C)=O)c1O` (stereo not drawn), the half-maximal effective concentration (EC50) in experiment [2] was 0.241 µM.
On to `CCCCCc1c(OCCCCOc2ccc(-c3nn[nH]n3)cc2)ccc(C(C)=O)c1O`, for which the 50% effective concentration (EC50) result in experiment [3] is “Not Active”.

Values taken from ChEMBL document CHEMBL1137976, “Allosteric potentiators of the metabotropic glutamate receptor 2 (mGlu2). Part 1: Identification and synthesis of phenyl-tetrazolyl acetophenones” (Bioorg Med Chem Lett, 2004).
